The nature of data set [1]: melting temperature; fluorescence melt of hairpins on a sequencing array, two-state fit, raised by 9.35 °C to match UV melts. Conditions: sodium 0.088 M. The essentials: (§1)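 Hairpins were imaged by Cy3 fluorescence on a sequenced MiSeq flow cell with annealed Cy3 and quencher oligos, in 50 mM Na-HEPES pH 8.0, 25 mM NaCl, in 2.5 °C steps up to 60 °C. Bootstrapped two-state fits of normalised signals gave melting temperature and folding enthalpy. Four replicates were combined by inverse variance, and fitted temperatures were raised by 9.35 °C to match UV melts.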

Data set [2] can be described thus: folding enthalpy; higher = less favourable; fluorescence melt of hairpins on a sequencing array, two-state fit. Conditions: sodium 0.088 M. The essentials:
as §1

On to GCGACGCGAAAGCTGCGC (((..((....))..))), for which the Tm in data set [1] amounted to 61.9 °C. For the same sequence, in data set [2], the folding enthalpy is -23.7 kcal/mol.
For GCGACGCGAAAGCTTAGC ((.(.((....)).).)), in that order: 48.9 °C and -24.8 kcal/mol.
For GCGACGCTCGC ((((...)))), in that order: 50 °C and -15.3 kcal/mol.
As to GCGACGGATCGC ((((....)))), the Tm in data set [1] stood at 46.8 °C. In addition, the folding enthalpy in data set [2] is -14.9 kcal/mol.
Regarding GCGACGGGAAACCGCCGC (((.(((....))).))), in data set [1], the Tm amounted to 64.2 °C. In addition, the folding enthalpy in data set [2] was -45.2 kcal/mol.
For GCGACGTATCGC ((((....)))), in that order: 50.5 °C and -14.6 kcal/mol.
For GCGACTACGAAAGTACGC (((..(((....)))))) the same measures were 42.5 °C and -25.8 kcal/mol.
For GCGACTACTCGC ((((....)))), in that order: 46.6 °C and -23.2 kcal/mol.
For the sequence GCGACTCGAAAGAGCCGC (((.(((....))).))), the Tm in data set [1] was found to be 60.2 °C. Besides, the folding enthalpy in data set [2] was -47 kcal/mol.
For GCGACTCTCGC ((((...)))) the same measures were 49.3 °C and -22.2 kcal/mol.
For GCGACTCTTCGC ((((....)))) the same measures were 50.6 °C and -23 kcal/mol.
On to GCGACTGCTCGC ((((....)))), for which the Tm in data set [1] worked out at 50.4 °C. Moreover, the folding enthalpy in data set [2] is -16.5 kcal/mol.
GCGACTGGAAACAGTTGC ((.((((....)))).)): the Tm in data set [1] worked out at 55.5 °C. In addition, the folding enthalpy in data set [2] was -45.4 kcal/mol.
Take GCGACTTTTCGC ((((....)))): the Tm in data set [1] amounted to 49 °C. In addition, in data set [2], the folding enthalpy was -21.6 kcal/mol.
For GCGAGAACGAAAGTTCGC (((..(((....)))))) the same measures were 55.4 °C and -15 kcal/mol.
As for GCGAGAACTCGC ((((....)))), the Tm in data set [1] stood at 54.9 °C. In data set [2], the folding enthalpy was -27.4 kcal/mol.
For GCGAGACTCGC ((((...)))), in that order: 49 °C and -10.2 kcal/mol.
As for GCGAGATCGAAAGATCGC (((..(((....)))))), in data set [1], the Tm was determined as 52.1 °C. Moreover, the folding enthalpy in data set [2] is -24.3 kcal/mol.
For GCGAGCGAAAGCTACGC ((((((....))).))), in that order: 62.6 °C and -18 kcal/mol.
For the sequence GCGAGCGAAAGCTATCGC ((((((....)))..))), the Tm in data set [1] was 54.6 °C. In addition, in data set [2], the folding enthalpy was -23.3 kcal/mol.
For GCGAGCGAAAGCTCCGC ((((((....))).))) the same measures were 65.4 °C and -18.2 kcal/mol.
For GCGAGCGAAAGCTGACGC ((((((....)))..))), in that order: 51.1 °C and -24.7 kcal/mol.
Consider GCGAGCGGAAACACCCGC (((.(.(....).).))), for which the Tm in data set [1] came to 36.4 °C. For the same sequence, the folding enthalpy in data set [2] is -13.8 kcal/mol.
In the case of GCGAGCGGAAACACTCGC (((((.(....).))))), the Tm in data set [1] was found to be 56.2 °C. Also, the folding enthalpy in data set [2] was -48.3 kcal/mol.
Turning to GCGAGCGGAAACGTTCGC ((((.((....)).)))), the Tm in data set [1] was determined as 63.4 °C. Moreover, the folding enthalpy in data set [2] was -41.2 kcal/mol.
For GCGAGCTCGAAAGAGCGC (((..(((....)))))), in that order: 54.9 °C and -9.24 kcal/mol.
For GCGAGGCGAAAGCATGGC ((.(.((....)).).)), in that order: 49.3 °C and -16.4 kcal/mol.
For GCGAGGCGAAAGCATTGC ((.(.((....)).).)), in that order: 54.3 °C and -22.5 kcal/mol.
As for GCGAGGCGAAAGCCAAGC ((..(((....)))..)), the Tm in data set [1] stood at 69.2 °C. Besides, the folding enthalpy in data set [2] is -20.5 kcal/mol.
For GCGAGGCGAAAGCCCCGC (((.(((....))).))) the same measures were 68.5 °C and -26.6 kcal/mol.
On to GCGAGGCGAAAGCCCGGC ((..(((....)))..)), for which the Tm in data set [1] amounted to 63.8 °C. In addition, in data set [2], the folding enthalpy was -10.5 kcal/mol.
For GCGAGGCGAAAGCGCCGC (((..((....))..))), in that order: 63.8 °C and -12.5 kcal/mol.
For GCGAGGCGAAAGCGTAGC ((.(.((....)).).)), in that order: 51 °C and -15.4 kcal/mol.
Regarding GCGAGGCGAAAGCGTGGC ((.(.((....)).).)), the Tm in data set [1] amounted to 48.9 °C. Also, the folding enthalpy in data set [2] is -15.2 kcal/mol.
Regarding GCGAGGCGAAAGCTGCGC (((..((....))..))), the Tm in data set [1] was determined as 65.1 °C. Also, the folding enthalpy in data set [2] was -29.5 kcal/mol.
For GCGAGGCGTCGC ((((....)))) the same measures were 56.6 °C and -14.7 kcal/mol.
As for GCGAGGGGAAACCCCCAC (.(.(((....))).).), the Tm in data set [1] was 28.6 °C. In addition, the folding enthalpy in data set [2] is -10.9 kcal/mol.
For GCGAGGGGAAACCCTCAC (.(((((....))))).) the same measures were 45.2 °C and -13.7 kcal/mol.
Regarding GCGAGGGGAAACTCTCGC (((((.(....).))))), the Tm in data set [1] came out at 58 °C. Besides, the folding enthalpy in data set [2] was -40.3 kcal/mol.
For GCGAGTCCGAAAGGACGC (((..(((....)))))) the same measures were 53 °C and -9.26 kcal/mol.
For GCGAGTCGAAAGACCGC (((.(((....)))))), in that order: 66.8 °C and -35.1 kcal/mol.
Turning to GCGAGTCTCGC ((((...)))), in data set [1], the Tm was 50.1 °C. Besides, the folding enthalpy in data set [2] is -19.8 kcal/mol.
For GCGAGTGATCGC ((((....)))) the same measures were 54.3 °C and -21.9 kcal/mol.
For GCGAGTGGAAACACCCGC (((.(((....))).))) the same measures were 51.9 °C and -26.4 kcal/mol.
For GCGAGTGGAAACACTTGC ((.((((....)))).)), the Tm in data set [1] amounted to 53.6 °C. The folding enthalpy in data set [2] was -39.2 kcal/mol.
For GCGAGTTCGAAAGAACGC (((..(((....)))))), the Tm in data set [1] was 49.5 °C. Moreover, in data set [2], the folding enthalpy is -11.8 kcal/mol.
Consider GCGATAAGTCGC ((((....)))), for which the Tm in data set [1] is 49.8 °C. Further, the folding enthalpy in data set [2] was -18.9 kcal/mol.
Consider GCGATACGTCGC ((((....)))), for which the Tm in data set [1] came out at 54.4 °C. Moreover, the folding enthalpy in data set [2] was -30.6 kcal/mol.
For GCGATACTTCGC ((((....)))), in that order: 52.7 °C and -25.9 kcal/mol.
For GCGATAGATCGC ((((....)))) the same measures were 49.7 °C and -21.7 kcal/mol.
For GCGATAGCTCGC ((((....)))) the same measures were 65.8 °C and -9.76 kcal/mol.
As for GCGATCATCGC ((((...)))), the Tm in data set [1] was 49.6 °C. In addition, the folding enthalpy in data set [2] was -19.5 kcal/mol.
With GCGATCGAAAGATCCCGC ((((((....)))..))), the Tm in data set [1] amounted to 37.1 °C. In addition, in data set [2], the folding enthalpy was -17.7 kcal/mol.
For GCGATCGAAAGATCCGC ((((((....))).))), in that order: 52 °C and -28.8 kcal/mol.
Take GCGATCGAAAGATCTCGC ((((((....)))..))): in data set [1], the Tm stood at 44.1 °C. Also, in data set [2], the folding enthalpy is -20.2 kcal/mol.
In the case of GCGATCGAAAGATGACGC ((((((....)))..))), the Tm in data set [1] is 44.1 °C. Besides, in data set [2], the folding enthalpy is -28.3 kcal/mol.
For GCGATCGAAAGATGCCGC ((((((....)))..))), in that order: 39.6 °C and -17 kcal/mol.
